Source: PubChem BioAssay
PGC1a acetyl inh: lowers PGC1a acetylation signal in U2OS cells; inhibition, % at 15.6 µM; actives 0.17% (n = 350,000); AID 651687; AlphaScreen anti-acetyl-lysine; with virally co-expressed GCN5 acetyltransferase;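 active means every replicate shows inhibition of at least 40%; inconclusive means mean inhibition at least 40% but some replicate below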
ERAP1 HTS inh: blocks human ERAP1 aminopeptidase activity. Q9NZ08. actives 0.15% (n = 340,000). recombinant ERAP1, Leu-AMC fluorescence, 60 min. AID 652197. inhibition, % at 10.7 µM;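 active means mean replicate inhibition of at least 30%, or all replicates individually reaching that 30% level; inactive means mean below 30% and not every replicate reaching it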
Target sequence (Q9NZ08 whole entry, looked up): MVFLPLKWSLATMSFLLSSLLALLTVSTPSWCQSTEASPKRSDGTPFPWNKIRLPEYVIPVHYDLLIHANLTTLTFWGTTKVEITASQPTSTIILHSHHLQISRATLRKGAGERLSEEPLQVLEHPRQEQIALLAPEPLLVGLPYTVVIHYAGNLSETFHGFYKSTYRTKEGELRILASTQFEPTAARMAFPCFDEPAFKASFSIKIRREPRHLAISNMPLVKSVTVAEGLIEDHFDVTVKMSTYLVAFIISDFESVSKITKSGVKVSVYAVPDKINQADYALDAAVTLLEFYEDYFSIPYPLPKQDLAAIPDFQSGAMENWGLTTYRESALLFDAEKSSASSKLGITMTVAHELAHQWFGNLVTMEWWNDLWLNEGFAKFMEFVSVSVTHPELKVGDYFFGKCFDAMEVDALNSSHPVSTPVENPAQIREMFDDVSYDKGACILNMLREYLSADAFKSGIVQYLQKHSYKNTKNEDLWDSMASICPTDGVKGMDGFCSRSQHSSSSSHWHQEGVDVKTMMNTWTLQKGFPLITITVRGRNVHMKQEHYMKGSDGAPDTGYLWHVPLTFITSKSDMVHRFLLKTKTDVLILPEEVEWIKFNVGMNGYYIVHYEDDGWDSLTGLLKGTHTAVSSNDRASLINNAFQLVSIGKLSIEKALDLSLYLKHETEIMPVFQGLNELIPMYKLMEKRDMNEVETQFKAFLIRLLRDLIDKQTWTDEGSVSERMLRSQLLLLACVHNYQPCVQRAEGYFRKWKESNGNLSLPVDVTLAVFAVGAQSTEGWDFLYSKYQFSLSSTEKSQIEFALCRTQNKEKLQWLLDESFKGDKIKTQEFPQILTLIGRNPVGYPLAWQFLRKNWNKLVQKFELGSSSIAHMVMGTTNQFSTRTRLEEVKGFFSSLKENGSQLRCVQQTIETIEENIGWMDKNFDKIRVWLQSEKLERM
S100A4 MyoIIA: blocks human S100A4 binding to myosin IIA peptide. S100A4/TAMRA-MyoIIA peptide fluorescence polarization. inhibition, % at 10.7 µM. actives 0.14% (n = 360,000);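 active means mean inhibition of at least 70% across replicates, with every replicate also reaching that level; inconclusive means mean inhibition reaches 70% but some replicates fall short; inactive means mean inhibition below 70%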
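Material: S100A4 monomer (human). Medium: Calcium-containing HEPES buffer, pH 7.2. Probe or stimulus: labelled myosin peptide probe, 5 nM. Compound dosing: one concentration per compound. Timing: polarization read 5 min after assay mix addition, stable 5–60 min. Benchmarks: DMSO as neutral control, TFP as positive control.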
Rtt109 HAT inh: blocks Candida albicans Rtt109/Vps75 acetyltransferase activity; inhibition, % at 34.9 µM; actives 0.16% (n = 330,000); Q5AAJ8; purified Rtt109/Vps75, ThioGlo CoA-SH fluorescence, 4 h;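 active means inhibition of at least 50% in every replicate; inconclusive means best replicate reaches 50% inhibition but some replicates fall short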
C2C12 statin: suppression of simvastatin myotoxicity; C2C12 myotubes + simvastatin, ATP luminescence, 48 h; scaled: DMSO 0, geranylgeraniol control 100; AID 602340; rescue of ATP level, % at 7.49 µM; actives 0.78% (n = 330,000);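 active means mean ATP rescue above about 67%, or every replicate alone reaching that limit, limit read from the data, passing the limit was not always enough; inconclusive means no clear call, values can overlap the other calls; inactive means mean under the limit and some replicate under it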;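 further: myotubes were challenged with 10 µM simvastatin during compound exposure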
Numbers stand for hits. Shown are actives, neighbours in structure and some others; about 0.98% of the full set was active somewhere.

`CC(C)NC(=O)Nc1ccc2c(c1)CC(=O)N([C@H](C)CO)C[C@@H](C)[C@@H](CN(C)S(=O)(=O)c1ccccc1)O2` gave PGC1a acetyl inh inactive, ERAP1 HTS inh inactive, S100A4 MyoIIA inactive and C2C12 statin inactive.
Screening CC(C)(O)C#Cc1ccc([C@H]2[C@H](CO)N3CCCCN(C(=O)c4ccc(F)cc4)C[C@@H]23)cc1 returned PGC1a acetyl inh inactive, ERAP1 HTS inh inactive and S100A4 MyoIIA 104.4.
`COCCOc1cc(NC(=O)c2cccc(OC)c2)c(Cl)cc1Cl` gave ERAP1 HTS inh inactive, S100A4 MyoIIA inactive and Rtt109 HAT inh inactive.
`CN(C)CC(=O)N1CC2(C1)[C@H](c1ccccc1)[C@H](CO)N2C(=O)C1CCC1` gave PGC1a acetyl inh inactive, ERAP1 HTS inh inactive and S100A4 MyoIIA inactive.
Screening COc1ccc(-c2noc(-c3ccccc3C(=O)Nc3cccnc3)n2)cc1 returned PGC1a acetyl inh inactive, Rtt109 HAT inh inactive and C2C12 statin 103.
Screening CCC(c1nnnn1C1CCCC1)N1CCN(c2ccccc2F)CC1 (stereo not drawn) returned PGC1a acetyl inh inactive, Rtt109 HAT inh inactive and C2C12 statin 124.3.
Screening CC(C)N1CCc2c(sc(NC(=O)C3CCCCC3)c2C(N)=O)C1 returned PGC1a acetyl inh 44, ERAP1 HTS inh inactive, S100A4 MyoIIA inactive, Rtt109 HAT inh inactive and C2C12 statin inactive.
Screening COc1ccccc1NC(=O)N[C@H]1C=C[C@H](CC(=O)N2CCC(Cc3ccccc3)CC2)O[C@@H]1CO returned ERAP1 HTS inh inactive, S100A4 MyoIIA 103 and C2C12 statin inactive.
For Cc1ccc2nc(N(CCCN(C)C)C(=O)c3ccc4ncsc4c3)sc2c1 the results were PGC1a acetyl inh inactive, ERAP1 HTS inh 64.0, S100A4 MyoIIA inactive, Rtt109 HAT inh inconclusive and C2C12 statin inactive.
`CCCNC(=O)N1C[C@H](C)[C@@H](OC)CN(C)C(=O)c2cc(NC(=O)CCC)ccc2OC[C@H]1C` gave PGC1a acetyl inh inactive, ERAP1 HTS inh inactive, S100A4 MyoIIA inactive and C2C12 statin inactive.
COc1cc(Cl)c(C)cc1NC(=O)COc1ccccc1[N+](=O)[O-] was read as Rtt109 HAT inh inactive.
`CO[C@H]1CN(C)C(=O)c2ccc(NC(=O)Nc3ccc4c(c3)OCO4)cc2OC[C@H](C)NC[C@@H]1C` gave PGC1a acetyl inh inactive and S100A4 MyoIIA inactive.
`C[C@H]1CN([C@@H](C)CO)C(=O)Cc2cc(NC(=O)Nc3ccc4c(c3)OCO4)ccc2O[C@@H]1CN(C)Cc1ccc(-c2ccccc2)cc1` gave PGC1a acetyl inh inactive, ERAP1 HTS inh inactive, S100A4 MyoIIA inactive and C2C12 statin 76.
`Cc1noc(C)c1NC(=O)N(C)C[C@H]1Oc2ccc(NC(=O)NC(C)C)cc2CC(=O)N([C@H](C)CO)C[C@H]1C` gave PGC1a acetyl inh inactive, ERAP1 HTS inh inactive, S100A4 MyoIIA inactive and C2C12 statin inactive.
Screening Cc1nn(-c2ccccn2)c2c1-c1nc(N)ncc1CC2 returned PGC1a acetyl inh inactive, Rtt109 HAT inh inactive and C2C12 statin 115.
Screening COc1cc(-c2nc3ccc4ccccc4c3c3c2CCC3)cc(OC)c1OC returned PGC1a acetyl inh inactive, Rtt109 HAT inh inactive and C2C12 statin 93.6.
`CCC(=O)N1C[C@H](O)COC[C@H]2O[C@H](CC(=O)NCC3CCCCC3)CC[C@@H]21` gave PGC1a acetyl inh inactive, ERAP1 HTS inh inactive, S100A4 MyoIIA inactive and C2C12 statin inactive.
Screening CCOc1ccc(NC(=O)CN(Cc2ccccc2)S(C)(=O)=O)cc1 returned PGC1a acetyl inh inactive and C2C12 statin 110.2.
CC(C)n1c(SCC(=O)Nc2nc3c(s2)CCCC3)nc2c1c(=O)n(C)c(=O)n2C was read as PGC1a acetyl inh inactive, Rtt109 HAT inh inactive and C2C12 statin 99.
For CCCCCc1ccc(OCCOCCn2c[n+](C)c3ccccc32)c(CCCCC)c1 the results were Rtt109 HAT inh 81.
Screening CNC[C@@H]1Oc2ncc(-c3ccccc3C)cc2C(=O)N([C@H](C)CO)C[C@H]1C returned PGC1a acetyl inh inactive, ERAP1 HTS inh inactive, S100A4 MyoIIA inactive and C2C12 statin inactive.
`Cc1noc(C)c1NC(=O)Nc1cccc2c1O[C@@H](CN(C)C(=O)NC1CCCCC1)[C@@H](C)CN([C@@H](C)CO)C2=O` gave PGC1a acetyl inh inactive, ERAP1 HTS inh inactive, S100A4 MyoIIA inactive and C2C12 statin inactive.
Screening CCN1CCN(c2ccc(S(=O)(=O)N3CCCCC3)cc2NC(=O)c2cccc(F)c2)CC1 returned ERAP1 HTS inh inactive, S100A4 MyoIIA inactive, Rtt109 HAT inh inactive and C2C12 statin inactive.
`Clc1ccc(N2COC3c4cccc5cccc(c45)C32)cc1` (stereo not drawn) gave PGC1a acetyl inh inactive, Rtt109 HAT inh inactive and C2C12 statin inactive.
For Cc1noc(C)c1S(=O)(=O)Nc1ccc2c(c1)C(=O)N([C@H](C)CO)C[C@@H](C)[C@@H](CN(C)C(=O)CCCN(C)C)OCCCC[C@@H](C)O2 the results were PGC1a acetyl inh inactive.
O=C(Cc1ccccn1)NCC[C@@H]1CC[C@H](NC(=O)Nc2ccc(C(F)(F)F)cc2)[C@@H](CO)O1 was read as PGC1a acetyl inh 50, ERAP1 HTS inh inactive, S100A4 MyoIIA inactive and C2C12 statin inactive.
COc1ccc(S(=O)(=O)N(C)C[C@@H]2Oc3ccc(NS(=O)(=O)c4ccccc4)cc3CC(=O)N([C@H](C)CO)C[C@@H]2C)cc1 was read as PGC1a acetyl inh inactive, ERAP1 HTS inh inactive, S100A4 MyoIIA inactive and C2C12 statin inactive.
For COc1cccc(-c2ccc3c(c2)[C@H]2[C@H](CCN2C(=O)c2ccccc2F)[C@@H](CO)N3C)c1 the results were PGC1a acetyl inh inactive and C2C12 statin inactive.
Screening COc1cc2c(cc1OC)CN(C(=O)c1ccc(-c3ccccc3)cc1)CC2 returned PGC1a acetyl inh inactive, ERAP1 HTS inh inactive, S100A4 MyoIIA inactive, Rtt109 HAT inh inactive and C2C12 statin inactive.
C[C@@H]1CN([C@H](C)CO)C(=O)Cc2cc(NS(=O)(=O)c3cn(C)cn3)ccc2O[C@@H]1CN(C)Cc1ccc(-c2ccccc2)cc1 was read as PGC1a acetyl inh inactive, ERAP1 HTS inh inactive, S100A4 MyoIIA inactive and C2C12 statin 82.0.
Cc1noc(C)c1NC(=O)Nc1ccc2c(c1)CC(=O)N([C@@H](C)CO)C[C@@H](C)[C@@H](CN(C)C(=O)Nc1c(C)noc1C)O2 was read as PGC1a acetyl inh inactive, ERAP1 HTS inh inactive, S100A4 MyoIIA inactive and C2C12 statin inactive.
For Cc1ccc(CC(=O)c2ccc(Cl)cc2)cc1 the results were PGC1a acetyl inh inactive, S100A4 MyoIIA inactive, Rtt109 HAT inh inactive and C2C12 statin 133.1.
`CCn1nc(NC(C)=O)c2cc3cccc(C)c3nc21` gave PGC1a acetyl inh inactive, ERAP1 HTS inh 75.0, S100A4 MyoIIA inactive, Rtt109 HAT inh inactive and C2C12 statin inactive.
`COc1ccc2c3c(n(C)c2c1)[C@@H](CO)N(CC1CCCC1)CC31CCN(C(=O)Nc2ccccc2)CC1` gave PGC1a acetyl inh inactive, ERAP1 HTS inh inactive and S100A4 MyoIIA inactive.
O=C(/C=N/O)NCc1cccnc1 was read as PGC1a acetyl inh inactive, ERAP1 HTS inh inactive, S100A4 MyoIIA inactive and C2C12 statin inactive.
